Results from different studies.
AMY2: Pancreatic alpha-amylase (AMY2, Sus scrofa, UniProt P00690)
D14: D14 (Arabidopsis thaliana, UniProt Q9SQR3)
EIF2AK3: Eukaryotic translation initiation factor 2-alpha kinase 3 (EIF2AK3, Homo sapiens, UniProt Q9NZJ5)

C[C@]1(O)CCCN(c2nc(Nc3ccc(S(=O)(=O)N[C@H]4CC[C@H](CN5CCN(c6ccc(C7CCC(=O)NC7=O)cc6F)CC5)CC4)cc3Cl)ncc2C(F)(F)F)C1 (stereo partly drawn) gave a remaining binding of 100% (Cyclin-dependent kinase 4, with cyclin D3 (CDK4, Homo sapiens, UniProt P11802); binding, competition with immobilised ligand; 1 µM).
O=c1c(O)c(-c2ccc(O)cc2)oc2c(Br)c(O)c(Br)c(O)c12 gave an inhibition of 100% (AMY2; enzyme activity, inhibitor; 50 µM, 30 min).
CC1=C(/C=C/C(C)=C/C=O)C(C)(C)C[C@H](O)C1 has a ΔTm of 0.16 °C (D14; thermal stability, DSF; 10 µM).
CCCCC(=O)Nc1ccc(-c2ccc3ncn(CCC)c(=O)c3c2)cn1 gave a remaining binding of 84% (Ephrin type-A receptor 5 (EPHA5, Homo sapiens, UniProt P54756); binding, competition with immobilised ligand; 0.5 µM).
The remaining binding of C1=C/COCc2cc(ccc2OCCN2CCCC2)Nc2nccc(n2)-c2cccc(c2)COC/1 is reported as 40% (Serine/threonine-protein kinase Nek7 (NEK7, Homo sapiens, UniProt Q8TDX7); binding; 0.1 µM).
For C#Cc1cc(-c2cc(Nc3nc(N[C@@H](C)c4ccc(F)cn4)ncc3Cl)n[nH]2)ccc1C=O, the inhibition was 16.5% (EIF2AK3; enzyme activity, inhibitor; 0.2 µM).
O=C1C[C@@H](c2ccccc2)Oc2cc(O)cc(O)c21 has an inhibition of 25.2% (AMY2; enzyme activity, inhibitor; 50 µM).
With CC(=O)/C=C/C=C(C)/C=C/C1=C(C)CC(O)CC1(C)C (stereo in doubt) the ΔTm was 4.65 °C (D14; thermal stability; 20 µM).
For O=c1cc(-c2ccc(O)c(O)c2)oc2c(Br)c(O)c(Br)c(O)c12, the inhibition was 99.8% (AMY2; enzyme activity, inhibitor; 50 µM, 30 min).
CC(=O)/C=C/C=C(C)/C=C/C1=C(C)CCCC1(C)C has a ΔTm of 1.3 °C (D14; thermal stability, DSF; 50 µM).
For COc1ccc2oc(-c3ccc4nc(N)oc4c3)c/c(=N\c3ccccc3NC(=O)CCN)c2c1, the remaining binding was 110% (Receptor-interacting serine/threonine-protein kinase 1 (RIPK1, Homo sapiens, UniProt Q13546); binding; 1 µM).
COc1cc(O)c2c(c1)O[C@H](c1ccccc1)CC2=O has an inhibition of 12.7% (AMY2; enzyme activity, inhibitor; 50 µM, 30 min).
The inhibition of Cc1cc(O)c(-c2ccc([C@@H](C)CN(C)C)cc2)c2c1[nH]c(=O)c1sccc12 is reported as -7.06% (EIF2AK3; enzyme activity, inhibitor; 0.1 µM).
With CC1=CC(O/C=C2/C(=O)OC3c4ccccc4CC23)OC1=O (racemic) the ΔTm was -7.73 °C (D14; thermal stability; 50 µM).
The inhibition of COc1ccc([C@@H]2CC(=O)c3c(O)cc(O)cc3O2)cc1O is reported as 30.3% (AMY2; enzyme activity, inhibitor; 50 µM, 30 min).
CC1=C(/C=C/C(C)=C/C=O)C(C)(C)CCC1 has a ΔTm of -3.82 °C (D14; thermal stability, DSF; 50 µM).
The inhibition of O=c1cc(-c2ccccc2)oc2cc(O)cc(O)c12 is reported as 22.3% (AMY2; enzyme activity, inhibitor; 50 µM, 30 min).
With Cc1cc(S(=O)(=O)N[C@H]2CC[C@H](CN3CCN(c4ccc(C5CCC(=O)NC5=O)cc4F)CC3)CC2)ccc1Nc1ncc(C(F)(F)F)c(N2CCC[C@](C)(O)C2)n1 (stereo partly drawn) the remaining binding was 75% (Cyclin-dependent kinase 4, with cyclin D1 (CDK4, Homo sapiens, UniProt P11802); binding, competition with immobilised ligand; 1 µM).
